“And” between values parts separate entries of the source, which are not always exact repeats. Equal values may be shown once.
Tested on: U2OS
Assay: Multiplex assay against U2OS
Assay type: toxicity, cell-based
Details: human
Outline: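 On a CQ1 microscope at 37°C and 5% CO2, live cells were imaged after compound addition. They had been stained at seeding with Hoechst33342, BioTracker Green Microtubule Cytoskeleton Dye, MitoTracker Red and Annexin V Alexa Fluor 680. CellPathfinder machine-learning gating assigned cells to Hoechst high-intensity objects or normal cells, normal cells to healthy, pyknosed or fragmented nuclei, and pyknosed cells to mitotic or apoptotic. Tubulin, mitochondrial-mass and membrane-permeability phenotypes are per cents of healthy-nucleus cells.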

[1] = 12 h, 1 µM, compound concentration 1 uM, replicate 1
[2] = 12 h, 1 µM, compound concentration 1 uM, replicate 2
[3] = 12 h, 10 µM, compound concentration 10 uM, replicate 1
[4] = 12 h, 10 µM, compound concentration 10 uM, replicate 2
[5] = 24 h, 1 µM, compound concentration 1 uM, replicate 1
[6] = 24 h, 1 µM, compound concentration 1 uM, replicate 2
[7] = 24 h, 10 µM, compound concentration 10 uM, replicate 1
[8] = 24 h, 10 µM, compound concentration 10 uM, replicate 2
[9] = 48 h, 1 µM, compound concentration 1 uM, replicate 1
[10] = 48 h, 1 µM, compound concentration 1 uM, replicate 2
[11] = 48 h, 10 µM, compound concentration 10 uM, replicate 1
[12] = 48 h, 10 µM, compound concentration 10 uM, replicate 2

Structure (SMILES): CNCc1ccc(-c2cc(-c3nc(-c4ccc(S(=O)(=O)C(C)C)cc4)cnc3N)on2)cc1 [BERZOSERTIB]
- Population Apoptotic (%) [1]: 16% and 46%
- Population Healthy Nuclei (%) [1]: 6% and 0%
- Population Hoechst High Intensity Objects (%) [1]: 31% and 81%
- Population Membrane Permeable-Phenotype (%) [1]: 46% and 20%
- Population Mitochondria Different-Phenotype (%) [1]: 40% and 20%
- Population Mitotic Cells (%) [1]: 83% and 53%
- Population Tubulin-Different-Phenotype (%) [1]: 40% and 80%
- Total Cell Count [1]: 185 and 523
- Population Apoptotic (%) [2]: 10%
- Population Fragmented Nuclei (%) [2]: 41% and 95%
- Population Healthy Nuclei (%) [2]: 10% and 1%
- Population Hoechst High Intensity Objects (%) [2]: 52% and 83%
- Population Membrane Permeable-Phenotype (%) [2]: 42% and 55%
- Population Mitotic Cells (%) [2]: 89%
- Population Normal (%) [2]: 47% and 16%
- Population Pyknosed Nuclei (%) [2]: 48%
- Population Apoptotic (%) [3]: 17% and 38%
- Population Healthy Nuclei (%) [3]: 4% and 0%
- Population Hoechst High Intensity Objects (%) [3]: 49% and 82%
- Population Membrane Permeable-Phenotype (%) [3]: 58% and 75%
- Population Mitochondria Different-Phenotype (%) [3]: 25% and 0%
- Population Mitotic Cells (%) [3]: 82% and 61%
- Population Normal (%) [3]: 50% and 17%
- Population Tubulin-Different-Phenotype (%) [3]: 41% and 50%
- Population Apoptotic (%) [4]: 11%
- Population Fragmented Nuclei (%) [4]: 39% and 97%
- Population Healthy Nuclei (%) [4]: 9% and 1%
- Population Hoechst High Intensity Objects (%) [4]: 45%
- Population Membrane Permeable-Phenotype (%) [4]: 31% and 62%
- Population Mitochondria Different-Phenotype (%) [4]: 5% and 12%
- Population Mitotic Cells (%) [4]: 88%
- Population Normal (%) [4]: 54%
- Population Apoptotic (%) [5]: 50%
- Population Healthy Nuclei (%) [5]: 0% and 11%
- Population Hoechst High Intensity Objects (%) [5]: 81% and 50%
- Population Membrane Permeable-Phenotype (%) [5]: 50% and 61%
- Population Mitotic Cells (%) [5]: 50%
- Population Normal (%) [5]: 18% and 49%
- Population Tubulin-Different-Phenotype (%) [5]: 50% and 61%
- Total Cell Count [5]: 432 and 192
- Population Apoptotic (%) [6]: 28%
- Population Fragmented Nuclei (%) [6]: 37% and 97%
- Population Hoechst High Intensity Objects (%) [6]: 56% and 82%
- Population Membrane Permeable-Phenotype (%) [6]: 38% and 44%
- Population Mitochondria Different-Phenotype (%) [6]: 33% and 11%
- Population Mitotic Cells (%) [6]: 71%
- Population Normal (%) [6]: 43% and 17%
- Population Pyknosed Nuclei (%) [6]: 41%
- Population Tubulin-Different-Phenotype (%) [6]: 47% and 55%
- Total Cell Count [6]: 92 and 244
- Population Apoptotic (%) [7]: 33% and 22%
- Population Fragmented Nuclei (%) [7]: 19%
- Population Healthy Nuclei (%) [7]: 10%
- Population Hoechst High Intensity Objects (%) [7]: 59%
- Population Membrane Permeable-Phenotype (%) [7]: 61%
- Population Mitotic Cells (%) [7]: 66% and 77%
- Population Normal (%) [7]: 40%
- Population Pyknosed Nuclei (%) [7]: 70%
- Population Tubulin-Different-Phenotype (%) [7]: 75%
- Population Apoptotic (%) [8]: 14% and 40%
- Population Fragmented Nuclei (%) [8]: 38% and 98%
- Population Healthy Nuclei (%) [8]: 15% and 0%
- Population Hoechst High Intensity Objects (%) [8]: 51% and 82%
- Population Mitochondria Different-Phenotype (%) [8]: 21% and 16%
- Population Mitotic Cells (%) [8]: 85% and 60%
- Population Normal (%) [8]: 48% and 17%
- Population Tubulin-Different-Phenotype (%) [8]: 36% and 66%

Structure (SMILES): CC(C)NCC(O)COc1ccc(CCOCC2CC2)cc1.Cl (centres undefined) [BETAXOLOL HYDROCHLORIDE]
- Population Apoptotic (%) [1]: 60%
- Population Fragmented Nuclei (%) [1]: 9%
- Population Healthy Nuclei (%) [1]: 84%
- Population Hoechst High Intensity Objects (%) [1]: 8%
- Population Mitochondria Different-Phenotype (%) [1]: 14%
- Population Mitotic Cells (%) [1]: 40%
- Population Normal (%) [1]: 92%
- Population Pyknosed Nuclei (%) [1]: 6%
- Population Tubulin-Different-Phenotype (%) [1]: 12%
- Total Cell Count [1]: 175
- Population Apoptotic (%) [2]: 100%
- Population Fragmented Nuclei (%) [2]: 2%
- Population Healthy Nuclei (%) [2]: 95%
- Population Hoechst High Intensity Objects (%) [2]: 16%
- Population Membrane Permeable-Phenotype (%) [2]: 6%
- Population Mitochondria Different-Phenotype (%) [2]: 2%
- Population Mitotic Cells (%) [2]: 0%
- Population Normal (%) [2]: 83%
- Population Pyknosed Nuclei (%) [2]: 2%
- Population Tubulin-Different-Phenotype (%) [2]: 9%
- Total Cell Count [2]: 55
- Population Apoptotic (%) [3]: 52%
- Population Fragmented Nuclei (%) [3]: 14%
- Population Healthy Nuclei (%) [3]: 69%
- Population Hoechst High Intensity Objects (%) [3]: 5%
- Population Membrane Permeable-Phenotype (%) [3]: 2%
- Population Mitochondria Different-Phenotype (%) [3]: 64%
- Population Mitotic Cells (%) [3]: 47%
- Population Normal (%) [3]: 94%
- Population Pyknosed Nuclei (%) [3]: 16%
- Population Tubulin-Different-Phenotype (%) [3]: 53%
- Total Cell Count [3]: 124
- Population Apoptotic (%) [4]: 23%
- Population Fragmented Nuclei (%) [4]: 9%
- Population Healthy Nuclei (%) [4]: 77%
- Population Hoechst High Intensity Objects (%) [4]: 7%
- Population Membrane Permeable-Phenotype (%) [4]: 5%
- Population Mitochondria Different-Phenotype (%) [4]: 72%
- Population Mitotic Cells (%) [4]: 76%
- Population Normal (%) [4]: 92%
- Population Pyknosed Nuclei (%) [4]: 13%
- Population Tubulin-Different-Phenotype (%) [4]: 49%
- Total Cell Count [4]: 107
- Population Apoptotic (%) [5]: 28%
- Population Fragmented Nuclei (%) [5]: 8%
- Population Healthy Nuclei (%) [5]: 83%
- Population Membrane Permeable-Phenotype (%) [5]: 3%
- Population Mitochondria Different-Phenotype (%) [5]: 10%
- Population Mitotic Cells (%) [5]: 71%
- Population Pyknosed Nuclei (%) [5]: 7%
- Population Tubulin-Different-Phenotype (%) [5]: 8%
- Total Cell Count [5]: 202
- Population Apoptotic (%) [6]: 33%
- Population Fragmented Nuclei (%) [6]: 3%
- Population Healthy Nuclei (%) [6]: 85%
- Population Hoechst High Intensity Objects (%) [6]: 5%
- Population Membrane Permeable-Phenotype (%) [6]: 4%
- Population Mitochondria Different-Phenotype (%) [6]: 6%
- Population Mitotic Cells (%) [6]: 66%
- Population Normal (%) [6]: 94%
- Population Pyknosed Nuclei (%) [6]: 10%
- Population Tubulin-Different-Phenotype (%) [6]: 2%
- Total Cell Count [6]: 59
- Population Apoptotic (%) [7]: 57%
- Population Fragmented Nuclei (%) [7]: 13%
- Population Healthy Nuclei (%) [7]: 70%
- Population Hoechst High Intensity Objects (%) [7]: 6%
- Population Membrane Permeable-Phenotype (%) [7]: 7%
- Population Mitochondria Different-Phenotype (%) [7]: 59%
- Population Mitotic Cells (%) [7]: 42%
- Population Normal (%) [7]: 93%
- Population Pyknosed Nuclei (%) [7]: 16%
- Population Tubulin-Different-Phenotype (%) [7]: 31%
- Total Cell Count [7]: 139
- Population Apoptotic (%) [8]: 40%
- Population Fragmented Nuclei (%) [8]: 7%
- Population Healthy Nuclei (%) [8]: 78%
- Population Hoechst High Intensity Objects (%) [8]: 5%
- Population Membrane Permeable-Phenotype (%) [8]: 5%
- Population Mitochondria Different-Phenotype (%) [8]: 78%
- Population Mitotic Cells (%) [8]: 60%
- Population Normal (%) [8]: 94%
- Population Pyknosed Nuclei (%) [8]: 15%
- Population Tubulin-Different-Phenotype (%) [8]: 46%
- Total Cell Count [8]: 106
- Population Apoptotic (%) [9]: 25%
- Population Fragmented Nuclei (%) [9]: 8%
- Population Healthy Nuclei (%) [9]: 81%
- Population Membrane Permeable-Phenotype (%) [9]: 2%
- Population Mitochondria Different-Phenotype (%) [9]: 7%
- Population Mitotic Cells (%) [9]: 74%
- Population Pyknosed Nuclei (%) [9]: 10%
- Population Tubulin-Different-Phenotype (%) [9]: 6%
- Total Cell Count [9]: 296
- Population Apoptotic (%) [10]: 50%
- Population Fragmented Nuclei (%) [10]: 9%
- Population Healthy Nuclei (%) [10]: 80%
- Population Hoechst High Intensity Objects (%) [10]: 3%
- Population Membrane Permeable-Phenotype (%) [10]: 5%
- Population Mitochondria Different-Phenotype (%) [10]: 16%
- Population Mitotic Cells (%) [10]: 50%
- Population Normal (%) [10]: 96%
- Population Pyknosed Nuclei (%) [10]: 9%
- Population Tubulin-Different-Phenotype (%) [10]: 10%
- Total Cell Count [10]: 87
- Population Apoptotic (%) [11]: 52%
- Population Fragmented Nuclei (%) [11]: 19%
- Population Healthy Nuclei (%) [11]: 68%
- Population Hoechst High Intensity Objects (%) [11]: 4%
- Population Membrane Permeable-Phenotype (%) [11]: 3%
- Population Mitochondria Different-Phenotype (%) [11]: 34%
- Population Mitotic Cells (%) [11]: 47%
- Population Normal (%) [11]: 95%
- Population Pyknosed Nuclei (%) [11]: 12%
- Population Tubulin-Different-Phenotype (%) [11]: 21%
- Total Cell Count [11]: 200
- Population Apoptotic (%) [12]: 54%
- Population Fragmented Nuclei (%) [12]: 9%
- Population Healthy Nuclei (%) [12]: 75%
- Population Hoechst High Intensity Objects (%) [12]: 5%
- Population Membrane Permeable-Phenotype (%) [12]: 9%
- Population Mitochondria Different-Phenotype (%) [12]: 50%
- Population Mitotic Cells (%) [12]: 45%
- Population Normal (%) [12]: 94%
- Population Pyknosed Nuclei (%) [12]: 15%
- Population Tubulin-Different-Phenotype (%) [12]: 25%
- Total Cell Count [12]: 152
